This is an account of results in ChEMBL document CHEMBL1649190, “Identification and characterization of mefloquine efficacy against JC virus in vitro” (Antimicrob Agents Chemother, 2009).

Counter-ions that a name gives are not always drawn. Some results are limits rather than exact numbers.

Data set [1] has as its system JC polyomavirus. The experiment in a line: microbe, parasite or virus in culture. To be noted: M1/SVEdelta, SVG-A, 72 h. It counts as functional, cell-based.
Data set [2] is described as follows: in vitro. To be noted: human.
Data set [3] in a line: in vitro. To be noted: human. The source holds these as a separate data set.
The test system of another data set is Plasma. Description: Drug concentration in human plasma. It counts as ADME, cell-free. To be noted: read-out: Drug uptake.
The subject of data set [4] is JC polyomavirus. Description: Antiviral activity against JC polyomavirus Mad1 infected in human PHFG cells assessed as inhibition of viral replication after 7 to 10 days.
In data set [5] the test system is JC polyomavirus. The experiment in a line: Antiviral activity against JC polyomavirus Mad4 infected in human SVG-A cells assessed as inhibition of viral replication after 3 days. It counts as functional, cell-based. To be noted: 72 h. In outline:
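SVG-A cells (2,000/well) in MEM with 2% heat-inactivated FBS and 4 mM L-glutamine were exposed to JCV(Mad4) plus compound over a concentration range for 60 min at 37°C. Drug-containing medium was then added. Cells were fixed, then stained for VP1 (PAb597) and DAPI and imaged. Infection rate was % VP1+/DAPI+ cells; inhibition was scaled to infected and uninfected controls. EC50 came from a sigmoid fit, n = 5.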

In data set [6] the test system is JC polyomavirus. The experiment in a line: Antiviral activity against JC polyomavirus M1/SVEdelta infected in human SVG-A cells assessed as inhibition of viral replication after 3 days. To be noted: 72 h.
Data set [7] in a line: Lipophilicity, log P of the compound. It counts as physicochemical. To be noted: octanol/water.
The mark [8] stands for this setting: SVG-A cells infected with JC polyomavirus M1/SVEdelta.

Turning to `O[C@H](c1cc(C(F)(F)F)nc2c(C(F)(F)F)cccc12)[C@@H]1CCCCN1` (racemic) [(R,S)-MEFLOQUINE], a half-maximal effect in the data set on JC polyomavirus [1] (EC50) was put at 2.7 µM.
For `O[C@@H](c1cc(C(F)(F)F)nc2c(C(F)(F)F)cccc12)[C@H]1CCCCN1` [(S,R)-MEFLOQUINE], the EC50 (usually the concentration that produces a half-maximal response) in the data set on JC polyomavirus [1] is 4.5 µM.
In the case of `CC(C)c1ccc2c(c1)CC[C@H]1[C@](C)(C(N)=O)CCC[C@]21C` [DEHYDROABIETAMIDE], the selectivity ratio in “in vitro [2]” (setting [8]) is greater than 2. In “in vitro [3]” (SVG-A cells), the CC50 is greater than 40 µM.
With `O=C(O)Cc1ccccc1Nc1c(Cl)cccc1Cl` [DICLOFENAC SODIUM], in the data set “in vitro [2]” (setting [8]), the selectivity ratio was greater than 2. In the data set on JC polyomavirus [1], it took 8.3 µM to reach a half-maximal effect (EC50). For the same compound, the concentration in the data set with Plasma came to 8 µM. The CC50 in the data set “in vitro [3]” (SVG-A cells) was found to be 30.5 µM.
For the compound `COc1cc(C)c(C(=O)Oc2cc(C)c(C(=O)O)c(O)c2C)c(OC)c1C` [DIFFRACTAIC ACID], in the data set “in vitro [2]” (setting [8]), the selectivity ratio is greater than 2. The same compound yielded a 50% effective concentration (EC50) with JC polyomavirus [1] of 14.4 µM. In “in vitro [3]” (SVG-A cells), this compound displayed a CC50 greater than 40 µM.
In the data set on JC polyomavirus [1], `COc1ccc([C@@H]2Sc3ccccc3N(CCN(C)C)C(=O)[C@@H]2OC(C)=O)cc1` [DILTIAZEM HYDROCHLORIDE] showed an EC50 of 8.5 µM. The concentration with Plasma was 0.5 µM. Besides, the CC50 in “in vitro [3]” (SVG-A cells) was greater than 40 µM.
Turning to `O=C(O)c1ccccc1Nc1cccc(C(F)(F)F)c1` [FLUFENAMIC ACID], the selectivity ratio in the data set “in vitro [2]” (setting [8]) was greater than 3. This compound registered an EC50 with JC polyomavirus [1] of 11 µM.
As for `Cc1c(Nc2ncccc2C(=O)O)cccc1C(F)(F)F` [FLUNIXIN MEGLUMINE], the selectivity ratio in the data set “in vitro [2]” (setting [8]) was greater than 2. Also, in the data set with JC polyomavirus [1], the EC50 came out at 14.5 µM. Besides, in “in vitro [3]” (SVG-A cells), the CC50 is greater than 40 µM.
For the compound `CC(=O)O[C@H]1C[C@@]2(C)[C@@H](C[C@@H](O)[C@H]3[C@@]4(C)CC[C@@H](O)[C@@H](C)[C@@H]4CC[C@@]32C)/C1=C(\CCC=C(C)C)C(=O)O` [FUSIDIC ACID], in “in vitro [2]” (setting [8]), the selectivity ratio is greater than 2. The same compound showed a 50% effective concentration (EC50) in the data set with JC polyomavirus [1] of 8.6 µM. Also, in the data set with Plasma, the concentration came to 19 µM. Moreover, the CC50 in “in vitro [3]” (SVG-A cells) is greater than 40 µM.
Turning to `Cc1nccc2c1[nH]c1ccccc12` [HARMAN], in the data set “in vitro [2]” (setting [8]), the selectivity ratio was greater than 2. Also, the half-maximal effective concentration (EC50) in the data set with JC polyomavirus [1] was 14.4 µM. This compound also came in with a CC50 in the data set “in vitro [3]” (SVG-A cells) greater than 40 µM.
As for `CC1=C(/C=C/C(C)=C/C=C/C(C)=C\C(=O)O)C(C)(C)CCC1` [ISOTRETINOIN], in “in vitro [2]” (svg-a), the selectivity ratio was greater than 2. This compound returned an EC50 in the data set on JC polyomavirus [1] of 4.4 µM. Moreover, the concentration with Plasma worked out at 24 µM. Also, the CC50 in “in vitro [3]” (SVG-A cells) was greater than 40 µM.
Regarding `Cc1cccc(Nc2ccccc2C(=O)O)c1C` [MEFENAMIC ACID], the selectivity ratio in the data set “in vitro [2]” (setting [8]) was greater than 2. Moreover, it took 10.9 µM to reach a half-maximal effect with JC polyomavirus [1] (EC50). The concentration with Plasma was 40 µM. Besides, the CC50 in the data set “in vitro [3]” (SVG-A cells) was greater than 40 µM.
On to `OC(c1cc(C(F)(F)F)nc2c(C(F)(F)F)cccc12)C1CCCCN1` (configuration not stated) [MEFLOQUINE], for which the IC50 (commonly the point on the concentration scale where inhibition reaches its midpoint) was found to be 5 µM in the data set with JC polyomavirus [4], 3.9 µM in the data set with JC polyomavirus [1], 4 µM with JC polyomavirus [5] and 4 µM with JC polyomavirus [6]. Besides, the selectivity ratio in “in vitro [2]” (svg-a) was greater than 2. In the data set with JC polyomavirus [1], the EC50 is 4 µM. In addition, the concentration with Plasma was found to be 6 µM. This compound also showed a CC50 in “in vitro [3]” (svg-a) of 16.1 µM. Further, in data set [7], the logP (as a rule, the decadic logarithm of the partition coefficient of the neutral form, usually between octanol and water) was 2.47.
Take `Clc1ccc(COC(Cn2ccnc2)c2ccc(Cl)cc2Cl)c(Cl)c1` (configuration not stated) [MICONAZOLE NITRATE]: in “in vitro [3]” (svg-a), the CC50 turned out to be 22.9 µM.
Consider `CCC(=O)Nc1ccc(Cl)c(Cl)c1` [PROPANIL], for which the selectivity ratio in “in vitro [2]” (setting [8]) was greater than 2. The same compound had an EC50 with JC polyomavirus [1] of 7.8 µM. Moreover, the CC50 in “in vitro [3]” (SVG-A cells) is greater than 40 µM.
As for `Cc1c(Cl)cccc1Nc1ccccc1C(=O)O` [TOLFENAMIC ACID], the selectivity ratio in the data set “in vitro [2]” (setting [8]) is greater than 3. In the data set on JC polyomavirus [1], this compound showed an EC50 of 15 µM.
Take `O=c1c2ccccc2oc2ccccc12` [XANTHONE]: the selectivity ratio in the data set “in vitro [2]” (setting [8]) is greater than 2. Besides, the EC50 in the data set with JC polyomavirus [1] worked out at 16.8 µM. The same compound displayed a CC50 in the data set “in vitro [3]” (SVG-A cells) greater than 40 µM.
